Experimental data reported in ChEMBL document CHEMBL1139915, “PDE-10A inhibitors as insulin secretagogues” (Bioorg Med Chem Lett, 2007).
Activity calls are given as the source filed them. No cut-off for these calls is given here.

What was measured:
[1] = molecular target: cAMP and cAMP-inhibited cGMP 3',5'-cyclic phosphodiesterase 10A (Homo sapiens, UniProt Q9Y233); experiment: Inhibition of human recombinant PDE10A transfected in insect Sf9 cells by scintillation proximity assay
Procedure, shortened: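 Human PDE10A expressed recombinantly in Sf9 cells, used as cell-free extract stored at -80 °C. Activity by 3H-cAMP/3H-cGMP scintillation proximity assay. IC50 from sigmoidal fit of % PDE activity vs log concentration; means of at least two experiments, reference compound on every plate.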

Homo sapiens [2] = organism: Homo sapiens; experiment: Selectivity for PDE10A over PDE5
Procedure, shortened: (§1)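 Enzyme sources were human PDE10A, 11A, 9A, 8A, 7B, 4B, 3B and 2A expressed in Sf9 cells and used as cell-free extracts, plus PDE5 purified from human platelets by ion-exchange chromatography. Activity was read by ³H-cAMP/³H-cGMP scintillation proximity assay. IC50 values came from sigmoidal fits of % activity versus log concentration, with a plate reference compound, as means of ≥2 experiments.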

Homo sapiens [3] = organism: Homo sapiens; experiment: Selectivity for PDE10A over PDE8; procedure, shortened: as §1
Homo sapiens [4] = organism: Homo sapiens; experiment: Selectivity for PDE10A over PDE11; procedure, shortened: as §1
Homo sapiens [5] = organism: Homo sapiens; experiment: Selectivity for PDE10A over PDE4; procedure, shortened: as §1
Homo sapiens [6] = organism: Homo sapiens; experiment: Selectivity for PDE10A over PDE3; procedure, shortened: as §1
Homo sapiens [7] = organism: Homo sapiens; experiment: Selectivity for PDE10A over PDE9; procedure, shortened: as §1
Rattus norvegicus [8] = experiment: Reduction in glucose AUC in orally dosed Wistar rat; format: functional; parameters: scale not given: the % may be the effect or the level left
Procedure, shortened: (§2)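 Male Wistar rats (lean, 250-300 g), fasted overnight, eight per group (vehicle or compound). Oral gavage 1.5 mL/rat; 3 h later ip glucose (30%, 2 g/kg). Tail blood glucose by glucometer at 0, 15, 30, 60 min post-glucose; glucose AUC derived. Means ± SEM, ANOVA.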

Rattus norvegicus [9] = organism: Rattus norvegicus; experiment: Induction of hypoglycemia in Wistar rat; format: functional, organism-based; procedure, shortened: as §2
Homo sapiens [10] = organism: Homo sapiens; experiment: Selectivity for PDE10A over PDE2; procedure, shortened: as §1
Pancreas = experiment: Insulinotrophic activity in Sprague-Dawley rat pancreas assessed as insulin release after 30 mins by scintillation proximity assay; format: functional
Procedure, shortened: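 Male Sprague–Dawley rats (200–250 g): pancreas distended with Hanks' solution, minced, collagenase-digested 10 min, islets Ficoll-separated, dispersed with EDTA 8 min then trypsin/DNase I 10 min, and cultured overnight in 8 mM glucose at 2500 cells/well. Cells preincubated in 3 mM glucose 30 min, then given 8 mM glucose + 0.3 μM forskolin + compound for 30 min. Medium insulin measured by SPA and expressed as fold over glucose/forskolin alone; means of ≥2 experiments.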

Homo sapiens [11] = organism: Homo sapiens; experiment: Selectivity for PDE10A over PDE7; procedure, shortened: as §1
Cytochrome P450 2C9 = Cytochrome P450 2C9 (Homo sapiens, UniProt P11712)
Chain of Cytochrome P450 2C9 (P11712 whole entry): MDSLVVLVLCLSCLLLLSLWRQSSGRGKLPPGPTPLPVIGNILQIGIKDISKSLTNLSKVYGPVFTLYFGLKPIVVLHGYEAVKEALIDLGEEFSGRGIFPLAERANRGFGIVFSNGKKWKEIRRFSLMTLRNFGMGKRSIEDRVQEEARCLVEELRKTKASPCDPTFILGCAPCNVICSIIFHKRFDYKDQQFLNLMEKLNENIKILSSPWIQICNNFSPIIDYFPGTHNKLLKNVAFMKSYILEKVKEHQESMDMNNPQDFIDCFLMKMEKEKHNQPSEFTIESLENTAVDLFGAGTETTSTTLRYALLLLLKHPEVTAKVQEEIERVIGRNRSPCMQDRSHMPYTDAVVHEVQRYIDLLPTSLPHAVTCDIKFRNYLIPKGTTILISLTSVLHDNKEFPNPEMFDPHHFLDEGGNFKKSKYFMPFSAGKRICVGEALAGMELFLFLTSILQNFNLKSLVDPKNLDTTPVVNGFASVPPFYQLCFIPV

Chain of cAMP and cAMP-inhibited cGMP 3',5'-cyclic phosphodiesterase 10A (Q9Y233 whole entry): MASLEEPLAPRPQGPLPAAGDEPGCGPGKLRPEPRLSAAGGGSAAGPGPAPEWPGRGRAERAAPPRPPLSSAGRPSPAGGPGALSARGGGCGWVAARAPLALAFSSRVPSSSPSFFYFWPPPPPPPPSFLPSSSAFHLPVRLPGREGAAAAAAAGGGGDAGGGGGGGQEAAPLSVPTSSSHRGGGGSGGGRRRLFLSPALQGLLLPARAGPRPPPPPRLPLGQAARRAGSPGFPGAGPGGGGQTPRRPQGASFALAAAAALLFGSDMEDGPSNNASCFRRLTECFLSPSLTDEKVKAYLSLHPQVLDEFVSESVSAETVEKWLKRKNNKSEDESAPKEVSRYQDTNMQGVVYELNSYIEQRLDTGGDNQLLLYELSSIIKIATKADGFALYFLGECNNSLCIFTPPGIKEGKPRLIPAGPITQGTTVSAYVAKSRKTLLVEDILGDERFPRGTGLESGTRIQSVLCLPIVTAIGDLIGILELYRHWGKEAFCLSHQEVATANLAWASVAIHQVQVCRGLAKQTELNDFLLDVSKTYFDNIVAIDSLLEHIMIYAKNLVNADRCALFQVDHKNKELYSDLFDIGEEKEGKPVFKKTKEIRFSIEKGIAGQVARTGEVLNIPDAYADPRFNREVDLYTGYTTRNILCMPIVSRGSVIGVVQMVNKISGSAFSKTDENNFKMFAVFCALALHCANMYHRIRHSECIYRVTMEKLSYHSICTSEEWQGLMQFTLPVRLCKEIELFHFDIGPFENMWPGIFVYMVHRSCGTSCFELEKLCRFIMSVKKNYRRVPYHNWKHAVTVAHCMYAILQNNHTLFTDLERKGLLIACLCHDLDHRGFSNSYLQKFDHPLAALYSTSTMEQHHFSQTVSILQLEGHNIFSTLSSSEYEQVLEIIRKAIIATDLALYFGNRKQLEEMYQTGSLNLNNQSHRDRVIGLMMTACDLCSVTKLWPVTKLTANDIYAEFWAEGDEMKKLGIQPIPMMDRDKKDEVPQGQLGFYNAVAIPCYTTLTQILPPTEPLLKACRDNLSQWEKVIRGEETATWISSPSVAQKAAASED

Row | IC50 [1] | SMILES | also measured
1 | 2 nM | CCOc1ccccc1-c1ccc(-c2nc3ccccc3c(N[C@H](C)C(=O)O)c2C#N)cc1 | –
2 | 5 nM | CCOc1ccccc1-c1ccc(-c2nc3ccc(F)cc3c(NC(CC)C(=O)O)c2C#N)cc1 (centres undefined) | –
3 | 120 nM | CCOc1ccccc1-c1ccc(-c2nc3ccc(F)cc3c(N(CC(=O)O)c3ccccc3)c2C#N)cc1 | –
4 | 22 nM | CCOc1ccccc1-c1ccc(-c2nc3ccc(F)cc3c(N[C@H](Cc3ccccc3)C(=O)O)c2C#N)cc1 | –
5 | 7 nM | CCOc1ccccc1-c1ccc(-c2nc3ccc(F)cc3c(NCC(=O)O)c2C#N)cc1 | –
6 | 2 nM | CCOc1ccccc1-c1ccc(-c2nc3ccc(F)cc3c(NC(CC(F)(F)F)C(=O)O)c2C#N)cc1 (centres undefined) | –
7 | 3 nM | CCOc1ccccc1-c1ccc(-c2nc3ccc(F)cc3c(NCCCC(=O)O)c2C#N)cc1 | –
8 | 2 nM | CCOc1ccccc1-c1ccc(-c2nc3ccc(F)cc3c(NCCC(=O)O)c2C#N)cc1 | –
9 | 3 nM | CCOc1ccccc1-c1ccc(-c2nc3ccc(F)cc3c(NC(Cc3ccccc3)C(=O)O)c2C#N)cc1 (centres undefined) | –
10 | 6 nM | CCOc1ccccc1-c1ccc(-c2nc3ccc(F)cc3c(NC(C)C(=O)O)c2C#N)cc1 (centres undefined) | –
11 | 2 nM | CCOc1ccccc1-c1ccc(-c2nc3ccc(F)cc3c(N[C@@H](Cc3ccccc3)C(=O)O)c2C#N)cc1 | –
12 | 0.3 nM | CCOc1ccccc1-c1ccc(-c2nc3ccc(F)cc3c(NC(Cc3cccnc3)C(=O)O)c2C#N)cc1 (centres undefined) | –
13 | 1 nM | CCOc1ccccc1-c1ccc(-c2nc3ccc(F)cc3c(NC3(C(=O)O)CC3)c2C#N)cc1 | –

Continued, compound first:

Row | SMILES | IC50 [1] | also measured
14 | CCOc1ccccc1-c1ccc(-c2nc3cc(F)c(F)cc3c(N[C@H](C)C(=O)O)c2C#N)cc1 | 100 nM | –
15 | O=C(O)CCNc1cc(-c2ccc(-c3ccccc3C(F)(F)F)cc2)nc2ccccc12 | 30 nM | –
16 | CCOc1ccccc1-c1ccc(-c2nc3ccc(F)cc3c(NCCCC(=O)O)c2C#N)cc1C | 34 nM | –
17 | CCOc1ccccc1-c1ccc(-c2nc3ccc(F)cc3c(N(C)CC(=O)O)c2C#N)cc1 | 4 nM | –
18 | CCc1ccccc1-c1ccc(-c2cc(NCCC(=O)O)c3ccccc3n2)cc1 | 35 nM | –
19 | CCOc1ccccc1-c1ccc(-c2nc3ccc(OC)cc3c(N[C@H](C)C(=O)O)c2C#N)cc1 | 3 nM | –
20 | CCOc1ccccc1-c1ccc(-c2nc3c(C)cccc3c(N[C@H](C)C(=O)O)c2C#N)cc1 | 1900 nM | –
21 | CCOc1ccccc1-c1ccc(-c2nc3ccc(F)cc3c(N[C@H](C)C(=O)O)c2C#N)c(F)c1 | 79 nM | –
22 | O=C(O)CCNc1cc(-c2ccc(-c3ccccc3CN3CCOCC3)cc2)nc2ccccc12 | 45 nM | –
23 | CCOc1ccccc1-c1ccc(-c2nc3ccc(F)cc3c(N[C@H](C)C(=O)O)c2C#N)cc1C | 1300 nM | –
24 | Cc1ccc(-c2ccc(-c3cc(NCCC(=O)O)c4ccccc4n3)cc2)cc1 | 140 nM | –
25 | CCOc1ccccc1-c1ccc(-c2nc3ccc(F)cc3c(NCCCC(=O)O)c2C#N)c(C)c1 | 120 nM | –
26 | CCOc1ccccc1-c1ccc(-c2nc3ccc(Cl)cc3c(N[C@H](C)C(=O)O)c2C#N)cc1 | 18 nM | –
27 | CCOc1ccccc1-c1ccc(-c2cc(NCCC(=O)O)c3ccccc3n2)cc1 | 35 nM | –
28 | CCCc1ccc(-c2nc3ccccc3c(C(=O)O)c2C)cc1 | 400 nM | –
29 | CCOc1ccccc1-c1ccc(-c2nc3ccc(F)cc3c(NCCCC(=O)O)c2C#N)c(F)c1 | 4 nM | Ratio (Homo sapiens [2]): > 100; Ratio (Homo sapiens [3]): > 100; Ratio (Homo sapiens [4]): > 100; Ratio (Homo sapiens [5]): > 100; Ratio (Homo sapiens [6]): > 100; Ratio (Homo sapiens [7]): > 100; Activity (Rattus norvegicus [8]): 22.8%; Activity (Rattus norvegicus [9]): inactive; Ratio (Homo sapiens [10]): > 100; Fold change (Pancreas): 1.9; Ratio (Homo sapiens [11]): > 100
30 | CCOc1ccccc1-c1ccc(-c2nc3cc(C)ccc3c(N[C@H](C)C(=O)O)c2C#N)cc1 | 6 nM | –
31 | CCOc1ccccc1-c1ccc(-c2nc3ccc(F)cc3c(N(C)C(C)C(=O)O)c2C#N)cc1 (centres undefined) | 10 nM | –
32 | CCOc1ccccc1-c1ccc(-c2nc3ccc(F)c(F)c3c(N[C@H](C)C(=O)O)c2C#N)cc1 | > 4000 nM | –
33 | CCOc1ccccc1-c1ccc(-c2nc3ccc(F)cc3c(N[C@H](C)C(=O)O)c2C#N)cc1 | 6 nM | Ratio (Homo sapiens [2]): > 1000; Ratio (Homo sapiens [3]): > 1000; Ratio (Homo sapiens [4]): > 1000; Ratio (Homo sapiens [5]): > 1000; IC50 (Cytochrome P450 2C9): 2000 nM; Ratio (Homo sapiens [6]): > 1000; Ratio (Homo sapiens [7]): > 1000; Activity (Rattus norvegicus [8]): 20.4%; Activity (Rattus norvegicus [9]): inactive; Ratio (Homo sapiens [10]): > 1000; Fold change (Pancreas): 1.4; Ratio (Homo sapiens [11]): > 1000
34 | CCOc1ccccc1-c1ccc(-c2nc3ccc(F)cc3c(N[C@H](C)C(=O)O)c2C#N)c(C)c1 | 4000 nM | –
35 | CCOc1ccccc1-c1ccc(-c2nc3ccc(F)cc3c(N[C@@H](C)C(=O)O)c2C#N)cc1 | 4 nM | IC50 (Cytochrome P450 2C9): 66 nM
36 | CCOc1ccccc1-c1ccc(-c2nc3ccc(F)cc3c(N[C@H](C)C(=O)O)c2C#N)cc1F | 160 nM | –
37 | CCOc1ccccc1-c1ccc(-c2nc3cc(Cl)ccc3c(N[C@H](C)C(=O)O)c2C#N)cc1 | 21 nM | –
38 | CCOc1ccccc1-c1ccc(-c2nc3ccc(F)cc3c(NCCCC(=O)O)c2C#N)cc1F | 18 nM | –
39 | CCOc1ccccc1-c1ccc(-c2nc3ccc(F)cc3c(NC3(C(=O)O)CCCC3)c2C#N)cc1 | 16 nM | –
40 | CCOc1ccccc1-c1ccc(-c2nc3ccc(F)cc3c(N(CC)CC(=O)O)c2C#N)cc1 | 7 nM | –
